ChEMBL document CHEMBL2413013, “Triplex-forming ability of oligonucleotides containing 1-aryl-1,2,3-triazole nucleobases linked via a two atom-length spacer” (Bioorg Med Chem, 2013)

Legend:
[1] = Binding affinity to hairpin double stranded DNA AT base pair in sodium cacodylate buffer at pH 6.8 assessed as triplex-forming ability measuring melting temperature after by UV melting experiment
Method in brief: (§1)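 TFO and hairpin dsDNA target, each strand at 1.89 μM final, in 10 mM sodium cacodylate (pH 6.8) with 100 mM KCl and 50 mM MgCl₂. Annealed in boiling water, then cooled slowly to 5 °C. Melting was followed at 260 nm from 5 to 90 °C at 0.5 °C/min. Tm was taken by the two-point average method, mean of three independent runs.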

[2] = Binding affinity to hairpin double stranded DNA GC base pair in sodium cacodylate buffer at pH 6.8 assessed as triplex-forming ability measuring melting temperature after by UV melting experiment; method in brief: as §1
[3] = Binding affinity to hairpin double stranded DNA CG base pair in sodium cacodylate buffer at pH 6.8 assessed as triplex-forming ability measuring melting temperature after by UV melting experiment; method in brief: as §1
[4] = Binding affinity to hairpin double stranded DNA TA base pair in sodium cacodylate buffer at pH 6.8 assessed as triplex-forming ability measuring melting temperature after by UV melting experiment; method in brief: as §1

Tm [1]	Tm [2]	Tm [3]	Tm [4]	Structure (SMILES)
21 °C	21 °C	26 °C	27 °C	CC(=O)N1CCCc2ccc(-n3cc(CC[C@H]4C[C@H](OP(=O)(O)OC[C@H]5O[C@@H](n6cc(C)c(=O)[nH]c6=O)C[C@@H]5O[PH](OCCC#N)(OC(C)[C@H]5O[C@@H](n6ccc(N)nc6=O)C[C@@H]5O[PH](OCCC#N)(OC[C@H]5O[C@@H](n6cc(C)c(=O)[nH]c6=O)C[C@@H]5O[PH](OCCC#N)(OC(C)[C@H]5O[C@@H](n6ccc(N)nc6=O)C[C@@H]5O[PH](OCCC#N)(OC[C@H]5O[C@@H](n6cc(C)c(=O)[nH]c6=O)C[C@@H]5O[PH](OCCC#N)(OC(C)[C@H]5O[C@@H](n6ccc(N)nc6=O)C[C@@H]5O[PH](OCCC#N)(OC[C@H]5O[C@@H](n6cc(C)c(=O)[nH]c6=O)C[C@@H]5O)N(C(C)C)C(C)C)N(C(C)C)C(C)C)N(C(C)C)C(C)C)N(C(C)C)C(C)C)N(C(C)C)C(C)C)N(C(C)C)C(C)C)[C@@H](CO[PH](OCCC#N)(O[C@H]5C[C@H](n6cc(C)c(=O)[nH]c6=O)O[C@@H]5CO[PH](OCCC#N)(O[C@H]5C[C@H](n6ccc(N)nc6=O)O[C@@H]5C(C)O[PH](OCCC#N)(O[C@H]5C[C@H](n6cc(C)c(=O)[nH]c6=O)O[C@@H]5CO[PH](OCCC#N)(O[C@H]5C[C@H](n6cc(C)c(=O)[nH]c6=O)O[C@@H]5CO[PH](OCCC#N)(O[C@H]5C[C@H](n6cc(C)c(=O)[nH]c6=O)O[C@@H]5CO[PH](OCCC#N)(O[C@H]5C[C@H](n6cc(C)c(=O)[nH]c6=O)O[C@@H]5CO[PH](OCCC#N)(O[C@H]5C[C@H](n6cc(C)c(=O)[nH]c6=O)O[C@@H]5CO)N(C(C)C)C(C)C)N(C(C)C)C(C)C)N(C(C)C)C(C)C)N(C(C)C)C(C)C)N(C(C)C)C(C)C)N(C(C)C)C(C)C)N(C(C)C)C(C)C)O4)nn3)cc21 (stereo not given in full)
23 °C	23 °C	27 °C	28 °C	Cc1cn([C@H]2C[C@H](O[PH](OCCC#N)(OC[C@H]3O[C@@H](n4cc(C)c(=O)[nH]c4=O)C[C@@H]3O[PH](OCCC#N)(OC[C@H]3O[C@@H](n4cc(C)c(=O)[nH]c4=O)C[C@@H]3O[PH](OCCC#N)(OC[C@H]3O[C@@H](n4cc(C)c(=O)[nH]c4=O)C[C@@H]3O[PH](OCCC#N)(OC[C@H]3O[C@@H](n4cc(C)c(=O)[nH]c4=O)C[C@@H]3O[PH](OCCC#N)(OC(C)[C@H]3O[C@@H](n4ccc(N)nc4=O)C[C@@H]3O[PH](OCCC#N)(OC[C@H]3O[C@@H](n4cc(C)c(=O)[nH]c4=O)C[C@@H]3O[PH](OCCC#N)(OC[C@H]3O[C@@H](CCc4cn(-c5cccc(NC(N)=O)c5)nn4)C[C@@H]3OP(=O)(O)OC[C@H]3O[C@@H](n4cc(C)c(=O)[nH]c4=O)C[C@@H]3O[PH](OCCC#N)(OC(C)[C@H]3O[C@@H](n4ccc(N)nc4=O)C[C@@H]3O[PH](OCCC#N)(OC[C@H]3O[C@@H](n4cc(C)c(=O)[nH]c4=O)C[C@@H]3O[PH](OCCC#N)(OC(C)[C@H]3O[C@@H](n4ccc(N)nc4=O)C[C@@H]3O[PH](OCCC#N)(OC[C@H]3O[C@@H](n4cc(C)c(=O)[nH]c4=O)C[C@@H]3O[PH](OCCC#N)(OC(C)[C@H]3O[C@@H](n4ccc(N)nc4=O)C[C@@H]3O[PH](OCCC#N)(OC[C@H]3O[C@@H](n4cc(C)c(=O)[nH]c4=O)C[C@@H]3O)N(C(C)C)C(C)C)N(C(C)C)C(C)C)N(C(C)C)C(C)C)N(C(C)C)C(C)C)N(C(C)C)C(C)C)N(C(C)C)C(C)C)N(C(C)C)C(C)C)N(C(C)C)C(C)C)N(C(C)C)C(C)C)N(C(C)C)C(C)C)N(C(C)C)C(C)C)N(C(C)C)C(C)C)N(C(C)C)C(C)C)[C@@H](CO)O2)c(=O)[nH]c1=O (stereo not given in full)
20 °C	20 °C	23 °C	20 °C	CC1=CN([C@H]2C[C@H](O[PH](OCCC#N)(OC(C)[C@H]3O[C@@H](n4ccc(N)nc4=O)C[C@@H]3O[PH](OCCC#N)(OC[C@H]3O[C@@H](n4cc(C)c(=O)[nH]c4=O)C[C@@H]3O[PH](OCCC#N)(OC[C@H]3O[C@@H](OCc4cn(-c5ccccc5O)nn4)C[C@@H]3OP(=O)(O)OC[C@H]3O[C@@H](n4cc(C)c(=O)[nH]c4=O)C[C@@H]3O[PH](OCCC#N)(OC(C)[C@H]3O[C@@H](n4ccc(N)nc4=O)C[C@@H]3O[PH](OCCC#N)(OC[C@H]3O[C@@H](n4cc(C)c(=O)[nH]c4=O)C[C@@H]3O[PH](OCCC#N)(OC(C)[C@H]3O[C@@H](n4ccc(N)nc4=O)C[C@@H]3O[PH](OCCC#N)(OC[C@H]3O[C@@H](n4cc(C)c(=O)[nH]c4=O)C[C@@H]3O[PH](OCCC#N)(OC(C)[C@H]3O[C@@H](n4ccc(N)nc4=O)C[C@@H]3O[PH](OCCC#N)(OC[C@H]3O[C@@H](n4cc(C)c(=O)[nH]c4=O)C[C@@H]3O)N(C(C)C)C(C)C)N(C(C)C)C(C)C)N(C(C)C)C(C)C)N(C(C)C)C(C)C)N(C(C)C)C(C)C)N(C(C)C)C(C)C)N(C(C)C)C(C)C)N(C(C)C)C(C)C)N(C(C)C)C(C)C)[C@@H](CO[PH](OCCC#N)(O[C@H]3C[C@H](n4cc(C)c(=O)[nH]c4=O)O[C@@H]3CO[PH](OCCC#N)(O[C@H]3C[C@H](n4cc(C)c(=O)[nH]c4=O)O[C@@H]3CO[PH](OCCC#N)(O[C@H]3C[C@H](n4cc(C)c(=O)[nH]c4=O)O[C@@H]3CO[PH](OCCC#N)(O[C@H]3C[C@H](n4cc(C)c(=O)[nH]c4=O)O[C@@H]3CO)N(C(C)C)C(C)C)N(C(C)C)C(C)C)N(C(C)C)C(C)C)N(C(C)C)C(C)C)O2)C(O)NC1=O (stereo not given in full)
19 °C	20 °C	23 °C	19 °C	Cc1cn([C@H]2C[C@H](O[PH](OCCC#N)(OC[C@H]3O[C@@H](n4cc(C)c(=O)[nH]c4=O)C[C@@H]3O[PH](OCCC#N)(OC[C@H]3O[C@@H](n4cc(C)c(=O)[nH]c4=O)C[C@@H]3O[PH](OCCC#N)(OC[C@H]3O[C@@H](n4cc(C)c(=O)[nH]c4=O)C[C@@H]3O[PH](OCCC#N)(OC[C@H]3O[C@@H](n4cc(C)c(=O)[nH]c4=O)C[C@@H]3O[PH](OCCC#N)(OC(C)[C@H]3O[C@@H](N4C=CC(N)=N[C@@H]4O)C[C@@H]3O[PH](OCCC#N)(OC[C@H]3O[C@@H](n4cc(C)c(=O)[nH]c4=O)C[C@@H]3O[PH](OCCC#N)(OC[C@H]3O[C@@H](OCc4cn(-c5cccc(C(N)=O)c5)nn4)C[C@@H]3OP(=O)(O)OC[C@H]3O[C@@H](n4cc(C)c(=O)[nH]c4=O)C[C@@H]3O[PH](OCCC#N)(OC(C)[C@H]3O[C@@H](n4ccc(N)nc4=O)C[C@@H]3O[PH](OCCC#N)(OC[C@H]3O[C@@H](n4cc(C)c(=O)[nH]c4=O)C[C@@H]3O[PH](OCCC#N)(OC(C)[C@H]3O[C@@H](n4ccc(N)nc4=O)C[C@@H]3O[PH](OCCC#N)(OC[C@H]3O[C@@H](n4cc(C)c(=O)[nH]c4=O)C[C@@H]3O[PH](OCCC#N)(OC(C)[C@H]3O[C@@H](n4ccc(N)nc4=O)C[C@@H]3O[PH](OCCC#N)(OC[C@H]3O[C@@H](n4cc(C)c(=O)[nH]c4=O)C[C@@H]3O)N(C(C)C)C(C)C)N(C(C)C)C(C)C)N(C(C)C)C(C)C)N(C(C)C)C(C)C)N(C(C)C)C(C)C)N(C(C)C)C(C)C)N(C(C)C)C(C)C)N(C(C)C)C(C)C)N(C(C)C)C(C)C)N(C(C)C)C(C)C)N(C(C)C)C(C)C)N(C(C)C)C(C)C)N(C(C)C)C(C)C)[C@@H](CO)O2)c(=O)[nH]c1=O (stereo not given in full)
16 °C	19 °C	20 °C	18 °C	Cc1cn([C@H]2C[C@H](O[PH](OCCC#N)(OC[C@H]3O[C@@H](n4cc(C)c(=O)[nH]c4=O)C[C@@H]3O[PH](OCCC#N)(OC[C@H]3O[C@@H](n4cc(C)c(=O)[nH]c4=O)C[C@@H]3O[PH](OCCC#N)(OC[C@H]3O[C@@H](n4cc(C)c(=O)[nH]c4=O)C[C@@H]3O[PH](OCCC#N)(OC[C@H]3O[C@@H](n4cc(C)c(=O)[nH]c4=O)C[C@@H]3O[PH](OCCC#N)(OC(C)[C@H]3O[C@@H](n4ccc(N)nc4=O)C[C@@H]3O[PH](OCCC#N)(OC[C@H]3O[C@@H](n4cc(C)c(=O)[nH]c4=O)C[C@@H]3O[PH](OCCC#N)(OC[C@H]3O[C@@H](CCc4cn(-c5ccccc5C(N)=O)nn4)C[C@@H]3OP(=O)(O)OC[C@H]3O[C@@H](n4cc(C)c(=O)[nH]c4=O)C[C@@H]3O[PH](OCCC#N)(OC(C)[C@H]3O[C@@H](n4ccc(N)nc4=O)C[C@@H]3O[PH](OCCC#N)(OC[C@H]3O[C@@H](n4cc(C)c(=O)[nH]c4=O)C[C@@H]3O[PH](OCCC#N)(OC(C)[C@H]3O[C@@H](n4ccc(N)nc4=O)C[C@@H]3O[PH](OCCC#N)(OC[C@H]3O[C@@H](n4cc(C)c(=O)[nH]c4=O)C[C@@H]3O[PH](OCCC#N)(OC(C)[C@H]3O[C@@H](n4ccc(N)nc4=O)C[C@@H]3O[PH](OCCC#N)(OC[C@H]3O[C@@H](n4cc(C)c(=O)[nH]c4=O)C[C@@H]3O)N(C(C)C)C(C)C)N(C(C)C)C(C)C)N(C(C)C)C(C)C)N(C(C)C)C(C)C)N(C(C)C)C(C)C)N(C(C)C)C(C)C)N(C(C)C)C(C)C)N(C(C)C)C(C)C)N(C(C)C)C(C)C)N(C(C)C)C(C)C)N(C(C)C)C(C)C)N(C(C)C)C(C)C)N(C(C)C)C(C)C)[C@@H](CO)O2)c(=O)[nH]c1=O (stereo not given in full)
